According to ChEMBL document CHEMBL4715684, “Computer-aided discovery of phenylpyrazole based amides as potent S6K1 inhibitors” (RSC Med Chem, 2020):

Legend:
[1] = target: CYP2C9 (Homo sapiens, UniProt P11712); experiment: Inhibition of human CYP2C9 using tolubutamide as substrate at 10 uM by cocktail inhibition assay; format: ADME; settings: probe tolubutamide
Outline: (§1)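 Cocktail P450 assay measuring marker metabolism with and without 10 µM test compound: CYP1A2 phenacetin […] to acetaminophen, CYP2C9 tolbutamide to hydroxytolbutamide, CYP2D6 bufuralol to […], CYP3A4 midazolam to 1'-hydroxymidazolam. Each substrate was at about its Km. Isoform-specific inhibitors were run as system controls. Values are means of three experiments, with errors within 30% of the mean.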

[2] = Oral bioavailability in Sprague-Dawley rat at 2 mg/kg measured upto 8 hrs by LC/MS/MS analysis; format: ADME, organism-based; settings: in vivo
Outline: (§2)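 Sprague Dawley rats were dosed with compound in a generic formulation at 1 mg mL-1, either 1 mg kg-1 iv into the femoral vein or 2 mg kg-1 by oral gavage. Blood was drawn at 5, 15, 30 min and 1, 2, 4, 6, 8 h into EDTA, and plasma was obtained by centrifugation. Plasma was precipitated with acetonitrile containing internal standard, then analysed by C18 LC-MS/MS (positive MRM) against internal-standard peak areas. Data were fitted with an IV bolus model.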

[3] = target: T1, CYP1A2 (Homo sapiens, UniProt P05177); experiment: Inhibition of human CYP1A2 using phenacetin as substrate at 10 uM by cocktail inhibition assay; format: ADME; settings: probe phenacetin; outline: as §1
T1 sequence (P05177 whole entry): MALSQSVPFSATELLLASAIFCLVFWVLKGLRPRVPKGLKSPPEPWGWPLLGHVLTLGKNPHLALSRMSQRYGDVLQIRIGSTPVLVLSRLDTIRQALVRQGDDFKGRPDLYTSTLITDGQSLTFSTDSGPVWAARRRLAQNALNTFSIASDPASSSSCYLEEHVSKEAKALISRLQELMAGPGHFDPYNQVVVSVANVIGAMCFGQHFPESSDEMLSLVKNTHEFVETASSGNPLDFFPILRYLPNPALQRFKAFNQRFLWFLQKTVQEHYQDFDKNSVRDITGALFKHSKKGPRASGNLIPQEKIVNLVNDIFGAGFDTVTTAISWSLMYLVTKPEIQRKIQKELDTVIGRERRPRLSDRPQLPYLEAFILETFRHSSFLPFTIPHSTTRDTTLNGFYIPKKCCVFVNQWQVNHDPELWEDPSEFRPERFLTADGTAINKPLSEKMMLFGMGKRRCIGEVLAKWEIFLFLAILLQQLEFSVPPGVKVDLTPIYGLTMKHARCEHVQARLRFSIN

[4] = target: CYP3A4 (Homo sapiens, UniProt P08684); experiment: Inhibition of human CYP3A4 using midazolam as substrate at 10 uM by cocktail inhibition assay; format: ADME; settings: probe midazolam; outline: as §1
Chain of CYP3A4 (P08684 whole entry): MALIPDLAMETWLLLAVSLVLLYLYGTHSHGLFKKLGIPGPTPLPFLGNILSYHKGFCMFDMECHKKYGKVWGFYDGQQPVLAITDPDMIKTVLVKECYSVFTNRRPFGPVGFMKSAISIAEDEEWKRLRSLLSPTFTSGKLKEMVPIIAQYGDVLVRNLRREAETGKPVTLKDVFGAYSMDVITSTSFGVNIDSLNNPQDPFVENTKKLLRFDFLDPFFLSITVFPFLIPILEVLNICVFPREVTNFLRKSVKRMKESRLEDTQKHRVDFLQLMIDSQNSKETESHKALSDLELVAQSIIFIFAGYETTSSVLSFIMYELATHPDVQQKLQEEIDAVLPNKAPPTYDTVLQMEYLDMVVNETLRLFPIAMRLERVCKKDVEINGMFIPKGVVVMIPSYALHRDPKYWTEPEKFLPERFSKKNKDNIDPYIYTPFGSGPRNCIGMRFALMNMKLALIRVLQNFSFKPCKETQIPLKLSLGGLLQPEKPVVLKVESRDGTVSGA

[5] = Metabolic stability in human liver microsomes assessed as half life; format: ADME, Microsome
Outline: (§3)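 Half-life in human or rat liver microsomes, reported as the mean of three experiments with errors within 30% of the mean.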

[6] = Cmax in Sprague-Dawley rat at 2 mg/kg, po measured upto 8 hrs by LC/MS/MS analysis; format: ADME, organism-based; design: route oral, dose 2 mg/kg, time <=8; settings: in vivo; outline: as §2
[7] = Volume of distribution in Sprague-Dawley rat at 1 mg/kg, iv measured upto 8 hrs by LC/MS/MS analysis; format: ADME, organism-based; settings: in vivo; outline: as §2
[8] = AUC in Sprague-Dawley rat at 1 mg/kg, iv measured upto 8 hrs by LC/MS/MS analysis; format: ADME, organism-based; design: route intravenous, dose 1 mg/kg, time <=8; settings: in vivo; outline: as §2
[9] = Half life in Sprague-Dawley rat at 1 mg/kg, iv measured upto 8 hrs by LC/MS/MS analysis; format: ADME, organism-based; settings: in vivo; outline: as §2
[10] = target: CYP2D6 (Homo sapiens, UniProt P10635); experiment: Inhibition of human CYP2D6 using bufuralol as substrate at 10 uM by cocktail inhibition assay; format: ADME; settings: probe bufuralol; outline: as §1
Chain of CYP2D6 (P10635 whole entry): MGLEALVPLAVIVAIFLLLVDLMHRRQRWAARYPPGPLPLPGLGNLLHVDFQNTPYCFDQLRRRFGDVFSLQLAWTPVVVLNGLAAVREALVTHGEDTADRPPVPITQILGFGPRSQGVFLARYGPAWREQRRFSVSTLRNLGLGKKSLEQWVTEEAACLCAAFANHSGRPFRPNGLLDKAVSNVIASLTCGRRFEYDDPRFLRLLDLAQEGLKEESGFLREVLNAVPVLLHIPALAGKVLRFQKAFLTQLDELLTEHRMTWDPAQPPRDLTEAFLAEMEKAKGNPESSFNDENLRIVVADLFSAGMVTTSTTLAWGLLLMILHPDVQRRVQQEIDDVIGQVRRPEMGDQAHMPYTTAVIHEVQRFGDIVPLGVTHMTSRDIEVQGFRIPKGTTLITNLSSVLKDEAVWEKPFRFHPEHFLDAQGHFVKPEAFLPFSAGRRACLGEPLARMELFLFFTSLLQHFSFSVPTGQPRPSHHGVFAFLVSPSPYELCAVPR

[11] = target: Ribosomal protein S6 kinase beta-1 (Homo sapiens, UniProt P23443); experiment: Inhibition of human S6K1 using KKRNRTLTK peptide substrate by radiometric assay
Chain of Ribosomal protein S6 kinase beta-1 (P23443 whole entry): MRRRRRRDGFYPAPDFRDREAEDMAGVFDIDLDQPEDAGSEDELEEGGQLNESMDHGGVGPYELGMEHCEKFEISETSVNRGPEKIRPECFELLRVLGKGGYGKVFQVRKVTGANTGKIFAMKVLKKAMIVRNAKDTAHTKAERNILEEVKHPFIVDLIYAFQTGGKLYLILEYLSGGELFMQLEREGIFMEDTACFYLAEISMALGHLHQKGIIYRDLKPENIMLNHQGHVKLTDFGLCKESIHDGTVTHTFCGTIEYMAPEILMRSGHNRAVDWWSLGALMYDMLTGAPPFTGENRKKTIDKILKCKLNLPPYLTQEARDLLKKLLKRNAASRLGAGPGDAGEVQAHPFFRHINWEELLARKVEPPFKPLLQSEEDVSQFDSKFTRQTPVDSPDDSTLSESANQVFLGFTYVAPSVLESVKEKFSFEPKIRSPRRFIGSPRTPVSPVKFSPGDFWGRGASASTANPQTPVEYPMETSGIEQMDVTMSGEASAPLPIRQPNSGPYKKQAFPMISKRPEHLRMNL

[12] = Metabolic stability in rat liver microsomes assessed as half life; format: ADME, Microsome; outline: as §3
[13] = Clearance in Sprague-Dawley rat at 1 mg/kg, iv measured upto 8 hrs by LC/MS/MS analysis; format: ADME, organism-based; settings: in vivo; outline: as §2

Chain of CYP2C9 (P11712 whole entry, canonical isoform): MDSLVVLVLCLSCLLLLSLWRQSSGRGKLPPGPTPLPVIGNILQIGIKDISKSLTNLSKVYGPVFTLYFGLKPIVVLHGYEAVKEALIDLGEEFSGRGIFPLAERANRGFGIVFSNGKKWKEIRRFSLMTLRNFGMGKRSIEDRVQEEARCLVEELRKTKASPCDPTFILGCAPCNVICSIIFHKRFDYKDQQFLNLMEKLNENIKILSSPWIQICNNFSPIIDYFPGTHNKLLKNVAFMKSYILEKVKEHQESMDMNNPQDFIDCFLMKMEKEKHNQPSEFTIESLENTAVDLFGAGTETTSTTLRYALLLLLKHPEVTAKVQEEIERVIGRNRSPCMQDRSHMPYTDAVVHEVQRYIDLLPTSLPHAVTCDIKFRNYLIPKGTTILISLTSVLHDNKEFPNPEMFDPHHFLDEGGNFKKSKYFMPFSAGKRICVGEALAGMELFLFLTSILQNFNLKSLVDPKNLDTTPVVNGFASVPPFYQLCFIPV

inhibition at 10 µM [1] | bioavailability [2] | inhibition at 10 µM [3] | inhibition at 10 µM [4] | half-life [5] | Cmax [6] | Vd [7] | AUC at 8 h [8] | half-life [9] | inhibition at 10 µM [10] | IC50 [11] | half-life [12] | clearance [13] | SMILES
63% | 25% | 42% | 38% | 23 min | 670 nM | 0.7 L/kg | 1.6 µM·h | 28.2 min | 40% | 0.0567 µM | 17 min | 28 mL/min/kg | COc1ccc2c(c1)CC(C(=O)Nc1cc(F)c(-c3cn[nH]c3)c(F)c1)CO2 (stereo not drawn)
– | 23% | – | – | – | 600 nM | 0.8 L/kg | 1.5 µM·h | – | – | – | – | – | O=C(Nc1cc(F)c(-c2cn[nH]c2)c(F)c1)C1COc2ccccc2C1 (stereo not drawn)
– | – | – | – | – | – | – | – | – | – | 0.179 µM | – | – | O=C(Nc1ccc(-c2cn[nH]c2)cc1F)C1COc2ccccc2O1 (stereo not drawn)
